High-throughput results: PubChem BioAssay, several laboratories
Hits are enriched below; roughly 5.7% of the tested compounds scored in any of these assays.
CSC inhib – cancer stem cell viability inhibitors, primary screen, luminescence. actives 1.1% (n = 300,000). AID 2717, 2010. cancer stem cell-like cells viability. inhibition, % at 7.5 µM; in the data active = inhibition above about 75%; inconclusive = no clear call, values can overlap the other calls; tested in HMLE shEcad cells
Mdm2-MdmX inh – inhibitors of human Mdm2-MdmX association, primary screen, cell-based, luminescence, split luciferase, SaOS-2, uHTS; SaOS-2 split-luciferase Mdm2/MdmX complementation; inhibition, % at 8 µM; actives 3% (n = 330,000); AID 485346, 2010;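 active = inhibition of at least 50% at 8 µM in the primary screen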
Target sequence (O15151 whole entry, looked up): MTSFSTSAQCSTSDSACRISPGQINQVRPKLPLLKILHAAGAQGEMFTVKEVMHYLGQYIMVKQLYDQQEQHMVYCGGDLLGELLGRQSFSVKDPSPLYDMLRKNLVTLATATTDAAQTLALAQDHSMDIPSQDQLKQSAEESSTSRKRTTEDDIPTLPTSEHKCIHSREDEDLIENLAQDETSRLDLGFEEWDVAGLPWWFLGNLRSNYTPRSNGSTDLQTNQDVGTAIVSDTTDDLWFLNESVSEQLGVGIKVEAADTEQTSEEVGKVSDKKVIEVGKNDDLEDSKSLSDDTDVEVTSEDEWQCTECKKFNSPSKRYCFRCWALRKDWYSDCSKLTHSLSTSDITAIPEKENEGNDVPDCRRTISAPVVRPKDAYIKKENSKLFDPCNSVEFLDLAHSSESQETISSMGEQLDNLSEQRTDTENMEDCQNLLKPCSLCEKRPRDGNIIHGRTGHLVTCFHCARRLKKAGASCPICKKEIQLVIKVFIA
Target sequence (Q00987 whole entry, looked up): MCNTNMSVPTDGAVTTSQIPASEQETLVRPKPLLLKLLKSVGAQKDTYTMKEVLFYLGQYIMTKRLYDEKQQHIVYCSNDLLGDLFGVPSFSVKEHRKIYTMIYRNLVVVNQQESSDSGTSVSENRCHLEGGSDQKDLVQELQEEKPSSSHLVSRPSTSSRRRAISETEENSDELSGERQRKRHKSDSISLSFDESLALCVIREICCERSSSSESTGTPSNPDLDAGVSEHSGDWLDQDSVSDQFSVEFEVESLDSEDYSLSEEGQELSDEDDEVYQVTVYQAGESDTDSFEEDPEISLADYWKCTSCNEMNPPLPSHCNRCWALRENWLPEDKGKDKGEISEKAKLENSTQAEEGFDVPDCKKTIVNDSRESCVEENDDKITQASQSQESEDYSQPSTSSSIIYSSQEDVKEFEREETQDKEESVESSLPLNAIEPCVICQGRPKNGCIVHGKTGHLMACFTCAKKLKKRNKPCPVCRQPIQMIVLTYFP
T cruzi inh – inhibitors of intracellular T. cruzi growth, primary screen, luminescence, NIH3T3 host cells; T. cruzi beta-gal in NIH3T3, 90 h; AID 1885, 2009; inhibition, % (no concentration beside the values); actives 1.4% (n = 300,000);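 active = mean inhibition across valid replicates above about 55%, limit read from the data; inconclusive = mean below that limit but half or more replicates reach it; inactive = mean below it, under half of replicates reach it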;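 note: signal also drops with host cell toxicity which is not excluded here; 0% = plate median of DMSO wells and 100% = zero luminescence signal; higher percent means less beta-gal luminescence so fewer parasites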
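System: mouse NIH/3T3 fibroblasts infected with β-gal-expressing T. cruzi Tulahuen C4 / Input: NIH/3T3 cells, 5,000 per well / Buffer or medium: Low-serum DMEM with 2% FBS / Probe or stimulus: 5000 reporter trypomastigotes per well / Schedule: ≥90 h infection period, 3 h prior cell attachment / Measured by: GalScreen luminescence, 60 min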
Calb FLC – C. albicans growth inhibition with fluconazole, primary screen, CaCi-2 strain, Alamar Blue fluorescence | C. albicans CaCi-2 (fluconazole-resistant clinical isolate) + fluconazole, 48 h | growth inhibition, % (concentration not given with the values) | actives 0.57% (n = 300,000) | AID 1979, 2009;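 active = growth inhibition above about 58% in most replicates, limit read from the data, passing the limit was not always enough; inconclusive = exactly half the replicates above a set limit; inactive = most replicates below a set limit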;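 note: all wells also contain fluconazole at 8 µg/ml as a sub-toxic cotreatment; 0% = median of DMSO wells and 100% = median of geldanamycin control wells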
Beta cell apopt – inhibitors of cytokine-induced beta cell apoptosis, primary screen, luminescence; INS-1E cytokine-induced death, ATP luminescence, 48 h; percent of positive-control rescue, neutral wells zero; protection from apoptosis, % (no concentration beside the values); actives 0.8% (n = 300,000); AID 435005, 2010;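 active = Every replicate reaches about 75%, or at least half do and their mean reaches it too, limit read from the data; inconclusive = At least half of replicates reach the limit but their mean does not; inactive = Under half of replicates reach the limit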;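 note: 0% = cytokine-treated negative control wells and 100% = positive control rescue; higher means more ATP so stronger rescue from cytokine killing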
SKKanGAS inh – S. pyogenes SKKanGAS growth inhibitors in kanamycin, primary screen, streptokinase expression inhibitor project, SKKanGAS strain, BacTiter-Glo luminescence; inhibition, % at 7.5 µM; actives 1.3% (n = 300,000); 6 h;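 active = mean replicate score, as percent of positive control median, at least 50; inconclusive = mean below 50 but one replicate at or above 50; inactive = mean and every replicate below 50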;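 note: strain carries kanamycin resistance gene driven by streptokinase promoter and grows in 40 µg/ml kanamycin; loss of luminescence reflects streptokinase promoter inhibition or plain growth inhibition; 0% = median of DMSO wells and 100% = positive control at its reference dose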
Mdm2 MdmX conf – Mdm2-MdmX complex disruptors, retested hits, confirmation, luminescence, single concentration; AID 489028, 2010; shares compounds with Mdm2-MdmX inh; inhibition, % at 8 µM; actives 55% (n = 10,000); Mdm2-MdmX binding, luminescent assay; in the data active = inhibition above about 40%
FLuc counter – full-length luciferase signal inhibition, confirmation, counter-screen for Mdm2/MdmX interaction inhibitor project, cell-based, single concentration, SaOS-2. shares compounds with Mdm2-MdmX inh. SaOS-2 full-length luciferase counterscreen, luminescence. inhibition, % at 8 µM. actives 77% (n = 6,200). AID 504607, 2011;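 active = mean inhibition at 8 µM reaching about 37%, which flags the compound as non-specific, limit read from the data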;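 note: p53-null SaOS-2 cells with luciferase driven by a doxycycline-inducible promoter; compound on cells about two nights before reading with doxycycline added after day one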
Active calls of the source: *; ? = inconclusive; . = not tested or not shown.

SMILES	CSC inhib	Mdm2-MdmX inh	T cruzi inh	Calb FLC	Beta cell apopt	SKKanGAS inh	Mdm2 MdmX conf	FLuc counter
CNc1ncc(C(=O)c2ccccc2)s1	4	-32	-33	-20	-3	-2	.	.
CN(c1ccccc1)S(=O)(=O)c1ccc(NC(=O)c2nc(S(C)(=O)=O)ncc2Cl)cc1	-9	98*	-6	-2	99*	-7	100*	51*
COc1ccc(CCNC(=O)Oc2ccccc2)cc1OC	42	-6	-12	-16	-5	0	.	.
CCSC1=C(C#N)C2(CCCCC2)C(C#N)=C(N)N1	-7	41	-3	-7	1	13	.	.
CC(C)(C)c1ccc(CN2C3=NCCCN3c3ccccc32)cc1	31	69*	69*	-2	41	-3	33	61*
CN=c1scc(-c2ccc(Br)cc2)n1C	6	11	29	-26	-5	-7	.	.
Cc1cc(O)c(Sc2ccc(Cl)cc2)c(=O)[nH]1	4	15	-8	-2	-14	1	.	.
COc1ccc(CCNC(=O)c2ccccc2NC(=O)C2=C(C)OCCS2)c(OC)c1	-18	18	10	-10	1	0	.	.
Cc1ccc(S(=O)(=O)N2CCOCC2)cc1NC(=O)c1cc2c(s1)CCC2	6	-8	52	8	-3	-4	.	.
CC[C@@H]1CC=C[C@H]2[C@H]1C(=O)N(Cc1ccccc1)[C@H]2c1cc(C)ccc1F	.	54*	34	-12	.	58*	42*	49*
Cc1cccc(Nc2nc(N)c([N+](=O)[O-])c(NCc3ccco3)n2)c1	56	44	19	20	8	4	.	.
COc1ccc(C(=O)NC(CCSC)C(=O)NCc2nnc3ccccn23)cc1 (stereo not drawn)	.	8	.	.	.	.	.	.
COc1ccc(OCC(=O)Nc2cc(-c3nn(C)c(=O)c4ccccc34)ccc2N2CCOCC2)cc1	17	67*	2	-5	-15	5	19	.
Cc1ccc(C(=O)NCC(=O)Nc2ccc(S(=O)(=O)Nc3cc(C)nc(C)n3)cc2)cc1	-4	-13	.	.	-2	.	.	.
CN1C(=O)NC(c2ccccc2)(C(F)(F)F)S/C1=C(/C#N)c1nnc(N2CCOCC2)n1-c1ccccc1 (stereo not drawn)	0	50*	-11	34	2	?	18	.
O=C(O)[C@H](Cc1ccccc1)N1C(=O)c2c(Cl)c(Cl)c(Cl)c(Cl)c2C1=O	-11	11	-35	-9	-1	11	.	.
CCOC(=O)C1=C(COC(=O)c2ccc3ccccc3c2O)NC(=O)NC1C (stereo not drawn)	.	-2	.	.	-4	.	.	.
CCN(CC)CCN(C(=O)/C=C/c1cccs1)c1nc2ccc(C)cc2s1	-33	65*	24	-18	20	5	20	.
COc1ccc(S(=O)(=O)N2CCN(C(=O)CCCN3C(=O)NC4(CCCC4)C3=O)CC2)cc1	.	17	.	.	.	.	.	.
COc1ccc(-n2c(C)c(C(C)=O)c3cc(OC(C)=O)ccc32)cc1	10	82*	5	-1	8	19	86*	6
COc1cccc(CN(C)C(=O)c2cc(-c3ccc(OC)c(OC)c3)nc3ccccc23)c1	28	55*	3	12	6	9	32	.
FC(F)(F)c1nc(-c2cccs2)ncc1-c1nnnn1-c1ccc(Cl)cc1	26	69*	-9	4	45	12	36	.
COc1cccc(NC(=O)Nc2ccc3c(c2)N(C)C(=O)CS3)c1	-19	50*	11	?	-2	-3	27	.
Cc1ccc(N(CC(=O)NC2CCCCC2)C(=O)CCC(=O)Nc2nccs2)cc1	-31	13	5	-6	12	-3	.	.
Fc1ccc(Cn2cccc2C2=NC(c3ccccc3)CO2)cc1 (stereo not drawn)	10	-14	-7	15	4	?	.	.
SMILES	CSC inhib	Mdm2-MdmX inh	T cruzi inh	Calb FLC	Beta cell apopt	SKKanGAS inh	Mdm2 MdmX conf	FLuc counter
Fc1ccccc1CNc1nc(-c2cccnc2)nc2ccccc12	9	1	36	4	43	-2	.	.
CCc1ccc2nc(N(CCCN(C)C)C(=O)c3ccc(S(=O)(=O)N4CCCc5ccccc54)cc3)sc2c1	?	91*	61*	-13	20	17	30	.
COc1ccc2c(c1)C(C)=CC(C)(C)N2S(=O)(=O)c1ccc(C)cc1	-5	63*	49	15	32	8	67*	96*
CN1CCN(c2ccc(NC(=O)c3ccc(-c4ccc(Cl)cc4)o3)cc2)CC1	105*	100*	49	54	26	?	48*	77*
Cc1cccc(C)c1OCc1nnc(SCC(=O)Nc2cccc(C(=O)N3CCOCC3)c2)n1C	-16	53*	3	4	6	-3	7	.
Cc1ccc(NC(=S)NCc2ccc3[nH]c4c(c3c2)CCCC4)cc1	.	72*	-1	-9	-4	7	8	.
CCOC(=O)c1cnc(-n2nc(C)cc2C)nc1NCCO	.	9	-15	5	-5	2	.	.
Cc1cccc2sc(NC(=O)c3cc(S(=O)(=O)N(C)C)ccc3N3CCCC3)nc12	59	65*	39	26	-13	11	70*	45*
O=C(CCc1nc(-c2ccccc2F)no1)Nc1ccc(Oc2ccccc2)cc1	57	61*	1	-1	1	19	23	52*
COc1cccc(/C=N/Nc2cc(N3CCOCC3)ncn2)c1O	66	73*	-9	98*	88*	99*	61*	63*
N/C(=N\OC(=O)C12CC3CC(CC(C3)C1)C2)c1ccccc1	59	54*	17	-2	-3	-14	9	.
c1ccc2c(Nc3ccc4c(c3)OCCO4)c3c(nc2c1)CCCC3	-7	70*	44	-3	-3	1	59*	85*
CCOC(=O)c1c(Nc2ccccc2N)cc(C)nc1C	.	1	13	-1	-7	.	.	.
